Screening results: PubChem BioAssay, several laboratories
Rin1 Abl inh = inhibitors of Rin1-Abl protein binding, primary screen, biochemical, TR-FRET; Tyrosine-protein kinase ABL1 (Homo sapiens) + Ras and Rab interactor 1 (Homo sapiens), …; inhibition, % at 7.35 µM; 360,000 tested, 0.4% active; in the data active means inhibition above about 5%, passing the limit was not always enough
SR-BI DiI inh = inhibitors of SR-BI mediated HDL lipid uptake, primary screen, ldlA[mSR-BI] cells, fluorescence, single point; ldlA[mSR-BI] CHO cells, DiI-HDL uptake fluorescence, 3 h; Scavenger receptor class B member 1 (Mus musculus), Q61009; 320,000 tested, 0.96% active; inhibition, % at 12.5 µM;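 active means mean replicate inhibition of at least 70% and a set share of replicates each scoring 70 or more; inconclusive means meets just one of the two criteria; inactive means fails both criteria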;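 further: 0% = median of neutral control wells and 100% = median of positive control wells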
GRK2 inh = compounds blocking aptamer binding on GRK2 – biochemical, human GRK2, bead flow cytometry, HTS, primary screen; Beta-adrenergic receptor kinase 1 (Homo sapiens), P25098; inhibition of aptamer binding, % at 10 µM; AID 488847, 2010; 330,000 tested, 0.59% active; FAM-aptamer displacement from GRK2;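 active means inhibition of aptamer binding above 40%, roughly 3 SD of noise, on plates passing a quality check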;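 further: median bead fluorescence of bound FAM aptamer so fluorescent compounds give negative values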
SR-BI uptake up = activators of SR-BI mediated DiI-HDL uptake, primary screen, ldlA[mSR-BI] CHO cells, DiI fluorescence; 3 h; 100 = double the neutral-control signal; activation, % at 12.5 µM; 320,000 tested, 0.096% active; AID 504775, 2011;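 active means mean replicate activation of at least 60% and every replicate at or above 60%; inconclusive means mean or all-replicate condition met, but not both; inactive means mean below 60% and not all replicates reaching 60%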;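 further: 0% = median plate neutral-control signal and 100% = twice that signal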
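Assay system: CHO ldlA[mSR-BI] cells, LDL receptor-null, SR-BI overexpressing; medium: Ham's F12 with 0.5% BSA, HEPES 25 mM, pH 7.4; also added: DiI-HDL 10 µg/mL; timing: 3 h uptake period with compound, 37 °C; signal: DiI fluorescence, bottom read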
GRK2 inh confirm = GRK2 aptamer-displacing inhibitors, retest, confirmation, biochemical, cherry pick 1, bead flow cytometry; bead-bound GRK2, FAM-aptamer displacement; 2,000 tested, 4% active; AID 504451, 2011; shares compounds with GRK2 inh; aptamer displacement, % at 10 µM;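 active means aptamer displacement above 40%, near three times the noise of non-fluorescent compounds, on plates passing quality checks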;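 further: negative values mostly reflect intrinsic compound fluorescence rather than true enhancement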
Aptamer quench SP = counter-screen for GRK2 aptamer inhibitors: fluorescent aptamer quenchers | shares compounds with GRK2 inh | Carboxyfluorescein RNA aptamer on beads, flow cytometry quenching; stronger effect = lower value | fluorescence response (% of DMSO), % at 10 µM | 2,000 tested, under 10 active;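 active means compounds that quench the bead-bound fluorescent RNA probe, cutting fluorescence to under half of the solvent control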;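 further: counterscreen run without GRK2 so only probe quenching by compound is measured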
GRK2 CP2 = GRK2 aptamer-displacing inhibitors, hit retest, confirmation, biochemical, cherry pick 2, bead flow cytometry | shares compounds with GRK2 inh | bead-bound GRK2, FAM-aptamer displacement | inhibition of aptamer binding, % at 10 µM | 360 tested, under 10 active;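 active means inhibition of aptamer binding above 40%, about triple the noise seen with nonglowing compounds, on plates passing quality control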;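 further: negative values mostly come from compounds that fluoresce themselves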
FAM quench SP = aptamer fluorescence quenching in GRK2 counter-screen | shares compounds with GRK2 inh | carboxyfluorescein RNA aptamer beads, flow cytometry quenching; stronger effect = lower value | fluorescence response vs DMSO, % at 10 µM | 360 tested, under 10 active;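 active means response vs DMSO under 50%, meaning signal dropped by over half, treated as fluorescence quencher; inconclusive means no clear call, values can overlap the other calls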;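 further: labelled aptamer on streptavidin beads without GRK2 as a quench counter-screen; 100% = bead fluorescence of DMSO wells and lower means quenching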
* marks the source's active call; other numbers are inactive results; ? = inconclusive; nt = no result shown. Most compounds without a hit are left out; they make up all but 1.9% or so of the library.

SMILES	Rin1 Abl inh	SR-BI DiI inh	GRK2 inh	SR-BI uptake up	GRK2 inh confirm	Aptamer quench SP	others
COc1cccc(C(=O)OCC(=O)c2c[nH]c3ccccc23)c1OC	3	5	43*	-5	-7	122
CCc1ccc(-c2csc3ncn(CC(=O)NCc4ccco4)c(=O)c23)cc1	0	15	0	-15	nt	nt
COc1ccc(CN(C)C(C)C(=O)Nc2ccc(S(=O)(=O)N3CCCCC3)cc2)cc1F (centres undefined)	-1	13	72*	-13	-1	99
COc1ccc(C(=O)Nc2c(O)ccc3ccccc23)cc1	-1	-237	98*	?	-3	95
O=C1CCCC(O)=C1N=Nc1cccc(C(=O)O)c1	-1	-14	83*	14	4	98
CN1OC[C@@H]2CN3C(=O)N(c4ccccc4)c4ccccc4[C@@H]3C[C@@H]21	1	nt	nt	nt	nt	nt
CCc1noc(C)c1C(=O)NNC(=O)c1ccccc1Cl	-2	-24	4	24	nt	nt
O=[N+]([O-])c1ccc(-c2cn3nc(-c4ccccc4)c(-c4ccccc4)nc3n2)cc1	-1	nt	42*	nt	28	107
CCC(C)c1ccc(NC(=S)NCc2cccnc2)cc1 (centres undefined)	-1	-44	0	44	nt	nt
CC(C)(O)CN(C(=O)c1ccc([N+](=O)[O-])cc1)C1CCCC1	1	5	nt	-5	nt	nt
COc1ccc(OC)c(NC(=O)Cc2c(C(=O)O)n(C)c3ccccc23)c1	-2	nt	47*	nt	nt	nt	GRK2 CP2=22;FAM quench SP=99
Cc1onc(-c2ccccc2)c1C(=O)n1cc(Br)cn1	-2	-3	69*	3	0	97
Cn1c(N)c(C(=O)COC(=O)CCCN2C(=O)c3ccccc3C2=O)c(=O)n(C)c1=O	6	-24	93*	24	1	99
O=C1c2cccc(NCCNCCO)c2C(=O)c2cccc(NCCNCCO)c21	-21	0	nt	0	nt	nt
COc1ccc(C(=O)N2CC3(CC(c4cccc(NC(=O)CC(c5ccccc5)c5ccccc5)c4)=NO3)C[C@H]2C(N)=O)cc1 (some centres undefined)	1	17	6	-17	nt	nt
C=C1CCN(c2ccc(C(=O)NCc3ccccc3)cc2[N+](=O)[O-])CC1	0	10	2	-10	nt	nt
Fc1cccc(Nc2c3c(nc4ccccc24)CCC3)c1	0	24	0	-24	nt	nt	GRK2 CP2=1;FAM quench SP=100
Nc1c(C(=O)CSc2nncn2-c2ccccc2)c(=O)[nH]c(=O)n1C1CC1	3	-13	61*	13	-1	95
O=C(O)c1ccc(NC(=S)Nc2ccccc2)cc1	-1	-17	5	17	nt	nt
CCOc1cc2[nH]c(=S)n(C3CC3)c(=O)c2cc1OCC	-2	45	41*	-45	15	98
Cc1noc(C)c1S(=O)(=O)NC(=O)C1(C)CCN1C(=O)C1(c2ccc(Cl)cc2)CC1 (centres undefined)	-3	nt	nt	nt	nt	nt
CC(C)(C)C1CCNC(=O)CC1 (centres undefined)	4	nt	nt	nt	nt	nt
COc1ccc(S(=O)(=O)N2CCOCC2)cc1NC(=O)COC(=O)C1CC1C (centres undefined)	-1	3	2	-3	nt	nt
COc1ccc(SCC(=O)Nc2ccccc2Cl)cc1	4	-2	65*	2	nt	nt	GRK2 CP2=3;FAM quench SP=101
CC(Sc1nc(-c2ccccc2)cc(C(F)(F)F)n1)C(=O)N1CCCC1 (centres undefined)	-2	66	0	-69	nt	nt
SMILES	Rin1 Abl inh	SR-BI DiI inh	GRK2 inh	SR-BI uptake up	GRK2 inh confirm	Aptamer quench SP	others
COCCn1c(SCC(N)=O)nnc1-c1c[nH]c2ccccc12	-1	-2	1	2	nt	nt
Cc1cccc(C)c1NC(=O)CCCN1CC(C)OC(C)C1 (centres undefined)	-1	-8	3	8	nt	nt
COc1cc(C2=NOC(C(=O)N3CCCCCC3)C2)cc(OC)c1OC (centres undefined)	-1	10	0	-10	nt	nt
O=C(Cc1ccccc1)Nc1ccc(NC(=O)c2ccccc2)nc1	2	29	41*	-29	nt	nt	GRK2 CP2=8;FAM quench SP=101
CCN(CC)S(=O)(=O)c1ccc(C(=O)OC2CCCCC2CN(C)C)cc1 (centres undefined)	2	-4	70*	4	-3	99
Cc1cccc(C(=O)n2c(=S)nc3ccccn32)c1	0	-6	49*	6	-15	97
Cc1[nH]c(=O)[nH]c(=O)c1S(=O)(=O)Nc1ccc(F)c(Cl)c1	-1	-10	47*	10	-3	125
CCN1CCN(c2cc(C)c3cc(NC(=S)N(C)Cc4ccccc4)ccc3n2)CC1	1	13	1	-13	1	98
O=C(COC(=O)c1n[nH]c(=O)c2ccccc12)Nc1ccccc1	2	24	nt	-24	nt	nt
CN=C1S/C(=C\c2cccc(Cl)c2Cl)C(=O)N1C	nt	nt	0	nt	nt	nt
Cc1ccc2[nH]c(-c3ccccc3)c(CN(C)C)c(=O)c2c1	0	9	29	-9	-5	98
O=C(NNC(=O)c1ccccc1F)c1ccc(NS(=O)(=O)c2ccc(F)cc2)cc1	3	-1	nt	1	nt	nt
CC(C)(O)C1CC[C@@](C)([C@@H]2CC[C@]3(C)[C@H]2[C@H](O)CC2[C@@]4(C)CCC(O)C(C)(C)C4C(OC4OC(CO)C(O)C(O)C4O[C@@H]4OCC(O)C(O)C4O)C[C@]23C)O1 (some centres undefined)	2	-11	0	11	-2	100
CC1CN(C(=O)c2cccc(COc3ccccc3Cl)c2)CC(C)O1 (centres undefined)	1	-7	98*	7	1	99
CC(C)c1c(O)nc(SCc2ccc(F)cc2)[nH]c1=O	3	-14	60*	14	12	131
CCOC(=O)Nc1sc(C)nc1-c1ccccc1	1	20	44*	-20	-5	97
COc1ccc(CC(=O)NCc2ccc3c(c2)cc(C)n3C)cc1	-6	4	67*	-4	-2	95
CC(OC(=O)Cc1c[nH]c2ccccc12)C(=O)N(C)c1ccccc1 (centres undefined)	0	-7	9	7	-1	96
C1=C\CCC2(OCCO2)C2(CC/1)OCCO2	1	nt	nt	nt	nt	nt
Cc1c(C)c2ccc(OCC(=O)NCCc3c[nH]c4ccccc34)cc2oc1=O	-1	nt	nt	nt	nt	nt
